A selection: hits, their analogues and other compounds. The true share with any hit is near 11%.
mHtt clearance – compounds clearing mutant huntingtin protein; HeLa Exon1htt(103Q)mCFP, aggregate imaging; zero = plate's median compound well; inhibition, % at 1.5 µM; 47,000 tested, 0.42% active;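 active = inhibition of aggregate fluorescence above about 70%, also judged a hit by eye on the cell image, limit read from the data, passing the limit was not always enough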;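 also: cells exposed to compound for three days before fixation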
D1 mod – allosteric modulators of human D1 dopamine receptor. 58,000 tested, 5.9% active. B-score at 10 µM. AID 641. HEK293 D1, CRE-luciferase, dopamine EC30 potentiation; actives deviate in either direction;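 active = luminescence count or its row- and column-corrected plate score outside the 99.7% band of the plate's sample wells, on either side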
Target sequence (P21728 whole entry, looked up): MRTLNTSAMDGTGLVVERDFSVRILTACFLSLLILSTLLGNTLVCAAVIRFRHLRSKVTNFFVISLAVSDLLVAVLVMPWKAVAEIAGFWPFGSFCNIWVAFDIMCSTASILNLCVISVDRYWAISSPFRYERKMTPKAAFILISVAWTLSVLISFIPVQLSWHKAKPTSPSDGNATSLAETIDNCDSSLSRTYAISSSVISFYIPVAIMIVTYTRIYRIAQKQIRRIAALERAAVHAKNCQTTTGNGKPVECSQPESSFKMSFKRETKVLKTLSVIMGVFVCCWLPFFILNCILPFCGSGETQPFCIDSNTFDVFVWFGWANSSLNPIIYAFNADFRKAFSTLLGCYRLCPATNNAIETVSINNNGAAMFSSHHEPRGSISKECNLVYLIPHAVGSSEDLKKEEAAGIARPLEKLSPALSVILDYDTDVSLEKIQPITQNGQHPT
M1 ag – activates the M1 muscarinic receptor | 64,000 tested, 3% active | CHO-M1 cells, Fluo-4 calcium fluorescence, agonist mode; hits give high values | AID 626 | B-score at 10 µM;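 active = fluorescence rise, raw or as B-score row- and column-corrected plate score, outside the 99.7% band of its plate's samples, either direction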
M1 antag – blocks the rat M1 muscarinic receptor response to acetylcholine | P08482 | CHO-M1 cells, Fluo-4 calcium, ACh EC80 antagonist mode; hits give low values | B-score at 10 µM | 64,000 tested, 3.4% active | AID 628;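 active = calcium fluorescence response, raw or row-and-column corrected B-score, differing from the plate sample mean either way at a set confidence level, mostly lower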
SF-1 act – SF-1 (human) activation; Q13285; CHO-K1 Gal4-SF-1 LBD luciferase reporter; % increase over DMSO SF-1-specific signal; activation, % at 10 µM; 65,000 tested, 1.9% active; AID 522;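 active = activation above the mean activation of all tested compounds plus 3 SD, cut at about 50% in these data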
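Material: Gal4–SF-1 LBD one-hybrid luciferase reporter in CHO-K1 cells | Amount: 4,000 cells per well | Compound dosing: 10 µM single point, 1% DMSO | Schedule: 20 h compound treatment, 37 °C | Measured by: SteadyLite luciferase luminescence | Evaluation: Percent activation versus DMSO | Control set: DMSO-treated SF-1-transfected cells as negative, DMSO-treated mock-transfected cells lacking SF-1 as background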
RORa activator – activates the human nuclear receptor RORA | AID 560 | activation, % at 10 µM | P35398 | 65,000 tested, 1.5% active | CHO-K1 Gal4-RORA LBD luciferase reporter, luminescence; percent increase over mock-subtracted basal signal;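 active = activation above the mean of all tested compounds plus 3 SD, cut at about 49% in these data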
D1 mod confirm – D1 receptor (human) allosteric modulation, confirmed; shares compounds with D1 mod; HEK293 D1 CRE-luciferase, dopamine EC30 potentiation; hits give high values; luminescence at 10 µM; 2,200 tested, 88% active;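 active = luminescence in either of two replicates above the same-plate mean plus 3 SD of the low-dose dopamine control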
D1 no dopamine – activates D1 CRE-luciferase signal without dopamine present | shares compounds with D1 mod | HEK293 D1 CRE-luciferase, luminescence, no dopamine; hits give high values | luminescence at 10 µM | 1,900 tested, 0.8% active; in the data active = luminescence above about 3900
Isoprot counter – counter-screen for D1 modulators: isoproterenol response in HEK293 cells; shares compounds with D1 mod; 2,200 tested, 63% active; calls only at 10 µM; HEK293 D1 CRE-luciferase, isoproterenol EC30 counter-screen;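 active = luminescence in either replicate above plate mean of wells with a partly effective reference agonist dose plus 3 SD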;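 also: isoproterenol raises cAMP through native beta-adrenoceptor Gs so signal bypasses D1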
Large screens that a line does not name were inactive (follow-up assays come after a bar, where shown).

COc1ccc(-c2nn3cnnc3s2)cc1OC	D1 mod 12.8 | D1 mod confirm 16540 | D1 no dopamine inactive | Isoprot counter active
COc1ccc2c(c1)c(=O)cc(C)n2CC(=O)NCc1ccco1	none
COc1ccc(C(c2sc3ncnn3c2O)N2CCN(c3ccccc3F)CC2)cc1OC (stereo unspecified)	D1 mod 4.77 (no result: mHtt clearance) | D1 mod confirm 14444 | D1 no dopamine inactive | Isoprot counter active
CC(C)Sc1nc2c(c(=O)n1C)SC(C)C2 (stereo unspecified)	D1 mod 3.37 (no result: mHtt clearance) | D1 mod confirm 8852 | D1 no dopamine inactive | Isoprot counter inactive
COC(=O)Nc1c(-c2ccccc2)nc2ccc(C)cn12	D1 mod 3.1 (no result: mHtt clearance) | D1 mod confirm inactive | D1 no dopamine inactive | Isoprot counter inactive
CCCCOc1ccc(C(=O)N2CCC(C)CC2)cc1	none
CC1CCCN(c2nc3ccccc3nc2C(C#N)C(=O)OC2CCCCC2)C1 (stereo unspecified)	none
CC1CCN(c2nc(-c3ccncc3)nc3ccccc23)CC1	D1 mod 3.9 | D1 mod confirm 9916 | D1 no dopamine inactive | Isoprot counter active
CCOC(=O)c1oc2ccccc2c1NC(=O)C1CCCCC1	D1 mod 9.53 (no result: mHtt clearance) | D1 mod confirm 15764 | Isoprot counter active
CCOC(=O)CSC1=NC(=O)CS1	none (no result: mHtt clearance)
Cc1ccc(Nc2nc(N)nc(CC#N)n2)cc1	D1 mod 6.6 | D1 mod confirm 14616 | Isoprot counter active
CCOc1ccc(Br)cc1-c1noc(-c2cccs2)n1	D1 mod 6.7 | D1 mod confirm 22604 | D1 no dopamine inactive | Isoprot counter active
COc1ccccc1-n1c(SCC(N)=O)nnc1-c1ccccc1	none
c1ccc(-c2nc3ccccc3c3nncn23)cc1	D1 mod 7.2 | D1 mod confirm 7952 | D1 no dopamine inactive | Isoprot counter inactive
CCCCN1CN(S(=O)(=O)c2cccs2)c2nc3ccccc3nc21	D1 mod 8.4 | D1 mod confirm 13480 | D1 no dopamine inactive | Isoprot counter active
Cc1cc2c(c(=O)n1C)C(Cc1ccccc1)C(C#N)=C(N)O2 (stereo unspecified)	none (no result: mHtt clearance)
CCC(C)[C@H](NC(=O)Nc1ccc(C(C)=O)cc1)C(=O)OC (stereo partly specified)	none (no result: mHtt clearance)
Brc1ccc(-c2nn3c(Cc4ccccc4)nnc3s2)o1	D1 mod 3.8 | D1 mod confirm 11236 | D1 no dopamine inactive | Isoprot counter inactive
CCOC(=O)c1cnc(-n2nc(C)cc2C)nc1Nc1ccc2c(c1)OCO2	none (no result: mHtt clearance)
CC(=O)N1CCN=C1SCc1cccc(C(F)(F)F)c1	D1 mod 4.9 (no result: mHtt clearance) | D1 mod confirm 10200 | D1 no dopamine inactive | Isoprot counter active
CCOC(=O)c1c(NC(=O)Cc2cccs2)sc(C)c1C	D1 mod 13 (no result: mHtt clearance) | D1 mod confirm 15008 | D1 no dopamine inactive | Isoprot counter active
CCCC(=O)Nc1cc2c(cc1C(=O)c1ccccc1)OCCO2	D1 mod 6.3 | D1 mod confirm 13204 | D1 no dopamine inactive | Isoprot counter active
COc1ccc(NS(=O)(=O)c2ccc3c(c2)Cc2ccccc2-3)cn1	none
Cc1cc(C)n2nc3ccccc3c2n1	D1 mod 2.8 (no result: mHtt clearance) | D1 mod confirm 10324 | D1 no dopamine inactive | Isoprot counter active
Cc1nc2ncnn2c(N2CCN(c3cccc(C(F)(F)F)c3)CC2)c1C	none (no result: mHtt clearance)
Cc1cccc(OCCc2nnc(N)s2)c1C	none (no result: mHtt clearance)

Source: PubChem BioAssay
